In brackets after ≈: the same amount, converted by molar mass. Some results are limits rather than exact numbers.

MIC90, MIC and alphaKi data for 14 molecules are collected here from ChEMBL document CHEMBL4219150, “Fragment-Based Approach to Targeting Inosine-5'-monophosphate Dehydrogenase (IMPDH) from Mycobacterium tuberculosis” (J Med Chem, 2018).

Sequence of Inosine-5'-monophosphate dehydrogenase (Mycobacterium tuberculosis (strain ATCC 25618 / H37Rv)) (P9WKI7 whole entry): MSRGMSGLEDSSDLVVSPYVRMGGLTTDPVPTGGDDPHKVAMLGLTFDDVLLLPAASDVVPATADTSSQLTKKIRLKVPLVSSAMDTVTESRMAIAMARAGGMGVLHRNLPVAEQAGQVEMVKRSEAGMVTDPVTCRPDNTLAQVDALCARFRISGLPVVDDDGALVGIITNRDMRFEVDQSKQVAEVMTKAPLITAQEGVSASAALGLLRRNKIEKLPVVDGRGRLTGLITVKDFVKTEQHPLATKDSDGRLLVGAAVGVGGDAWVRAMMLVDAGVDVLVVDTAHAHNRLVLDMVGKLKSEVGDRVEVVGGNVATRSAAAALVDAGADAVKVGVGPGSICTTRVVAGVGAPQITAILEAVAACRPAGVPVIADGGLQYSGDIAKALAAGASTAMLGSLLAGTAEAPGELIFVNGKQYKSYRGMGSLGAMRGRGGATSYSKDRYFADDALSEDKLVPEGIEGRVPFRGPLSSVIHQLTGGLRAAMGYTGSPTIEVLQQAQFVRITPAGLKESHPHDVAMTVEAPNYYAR

One experiment concerns Mycobacterium tuberculosis. The experiment is described as follows: Antibacterial activity against Mycobacterium tuberculosis H37Rv assessed as inhibition of bacterial growth after 7 days by alamar blue fluorescence-based broth microdilution assay. The format is functional. Conditions: 168 h. The gist of the method: (§1)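 Mtb H37Rv grown to mid-exponential phase in Middlebrook 7H9 with OADC, 0.2% glycerol, 0.05% Tween-80. Compounds in DMSO (1%) tested at 8 concentrations; rifampin and isoniazid as positive controls. ~10^5 bacteria per well, 37°C for 7 d, then Alamar Blue for a further 24 h at 37°C. Fluorescence read at ex 544/em 590 nm. Data normalised to min/max inhibition controls; MIC90 taken from the dose-response curve.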
On to `C[C@H](Oc1ccc(-c2cn(C)cn2)cc1)C(=O)Nc1nc(-c2ccc(Br)cc2)c[nH]1`, for which the MIC90 was ≥ 50 µM.
Same read-out and setting: with `CC(Oc1ccc(-c2cn(C)cn2)cc1)C(=O)Nc1ccccc1` (stereo not given) the figure was ≥ 50 µM; with `CC(Oc1ccc(-c2cn(C)cn2)cc1)C(=O)Nc1ccc(I)cc1` (stereo not given), ≥ 50 µM; with `CC(Oc1ccc(-c2cn(C)cn2)cc1)C(=O)Nc1nc(-c2ccc(I)cc2)c[nH]1` (stereo not given), ≥ 50 µM.
On the same count and under the same terms, to `CC(Oc1ccc(-c2cn(C)cn2)cc1)C(=O)Nc1nc(-c2ccccc2)c[nH]1` (stereo not given) belongs ≥ 50 µM; to `CC(Oc1ccc(-c2cn(C)cn2)cc1)C(=O)Nc1nc(-c2ccc(Br)cc2)co1` (stereo not given), ≥ 50 µM.
On the same count and under the same terms, to `CC(Oc1ccc(-c2cn(C)cn2)cc1)C(=O)Nc1nc(-c2ccc(Br)cc2)c[nH]1` (stereo not given) belongs ≥ 50 µM; to `CC(Oc1ccc(-c2cn(C)cn2)cc1)C(=O)Nc1nc(-c2ccc(N3CCOCC3)cc2)c[nH]1` (stereo not given), ≥ 50 µM.
Consider `COc1ccc(-c2c[nH]c(NC(=O)C(C)Oc3ccc(-c4cn(C)cn4)cc3)n2)cc1` (stereo not given), for which the MIC90 is ≥ 50 µM.

For a further experiment, the system named is Mycobacterium tuberculosis. The experiment in a line: Antibacterial activity against Mycobacterium tuberculosis ATCC 27294 after 7 days by broth microdilution method. It counts as functional. Conditions: ATCC 27294, 168 h.
`C=C(C)c1cccc(C(C)(C)NC(=O)Nc2ccc(Cl)c(C(=O)N(C)C)c2)c1` showed an MIC of 5 µM (≈ 2 µg/mL).
Still for that read-out and setting: to `COc1c(C)c2c(c(O)c1C/C=C(\C)Cn1cc(COC[C@H]3O[C@@H](n4cnc5c(N)ncnc54)[C@H](O)[C@@H]3O)nn1)C(=O)OC2` belongs 100 µM (≈ 60.9 µg/mL).

The next experiment concerns the target Inosine-5'-monophosphate dehydrogenase (Mycobacterium tuberculosis (strain ATCC 25618 / H37Rv)) (UniProt P9WKI7). The experiment in a line: Uncompetitive inhibition of Mycobacterium tuberculosis H37Rv IMPDH assessed as reduction in NADH production preincubated for 5 mins followed by substrate IMP addition at increasing concentration measured for 32 mins in presence of a constant concentration of NAD+ by Lineweaver-Burk plot analysis.
Conditions: not given
Take `COc1ccc(OC(C)C(=O)Nc2ccc(I)cc2)cc1` (stereo not given): the alphaKi was 0.603 µM.

In the next experiment the test system is Mycobacterium tuberculosis. The experiment in a line: Antibacterial activity against Mycobacterium tuberculosis after 7 days by Alamar Blue assay. As to conditions: 168 h. It counts as functional. The gist of the method:
as §1
With `COc1ccc(OC(C)C(=O)Nc2ccc(I)cc2)cc1` (stereo not given), the minimum inhibitory concentration (MIC) amounted to 12.5 µM (≈ 4.97 µg/mL).

For the next experiment, the system named is Mycobacterium tuberculosis. The experiment is described as follows: Antibacterial activity against Mycobacterium tuberculosis. The format is functional.
Conditions: not given
In short, it runs like this: as §1
In the case of `Cc1n[nH]c(C)c1S(=O)(=O)Nc1ccc2c[nH]nc2c1`, it took 2 µM (≈ 0.583 µg/mL) to inhibit growth (MIC).
Same read-out and setting: to `O=C(C1CCCCC1)N1CCN(S(=O)(=O)c2ccc3cnccc3c2)CC1` belongs 1.9 µM (≈ 0.736 µg/mL).
